The text below walks through data of PubChem BioAssay.

Active and inactive are the calls of the source.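 Rule for the calls, unless noted: active = Her2 level under about 52% in both replicate screens, with viability over 70% of control (limit read from the data); inconclusive = Her2 under the limit in one screen only, or viability under 70%; inactive = Her2 level above the set limit.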

A short description of test [1]: reducers of endogenous Her2 protein level, primary screen, SKBR3 breast tumor cells, AlphaScreen, ATP viability (AID 461).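 For Her2 level: lower value means less Her2 protein in the cells.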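 For viability: percent of carrier control wells set as 100% viability.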 As to conditions: 18-24 h, measured here: SKBR3 viability, ATP luminescence, at 10 µM. In general terms: In Alpha technology, singlet oxygen from a donor bead excites a nearby acceptor bead.
Test [2] addresses Receptor tyrosine-protein kinase erbB-2 (Homo sapiens) (UniProt P04626). Described as above. As to conditions: 18-24 h, at 10 µM, stronger effect = lower value.
A short description of test [3]: SK-BR-3 cell growth inhibitors, pilot screen, 24 h, human (AID 572;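 active = viability at or below 10% of carrier control in both of two separate runs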;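 note: compound exposure lasted between 18 and 24 h rather than exactly 24 h; 100% = carrier-treated control wells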). Conditions: SK-BR-3 viability, CellTiter-Glo luminescence, at 10 µM, stronger effect = lower value. (Cellular ATP, detected with luciferase, serves as a proxy for viable cell number.)
Test [4] can be described thus: HUVEC growth inhibition – cell-based, human, primary screen (AID 575;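 active = viability at or below 30% in both replicate assays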;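 note: 100% = median of untreated cell wells with 0.1% DMSO on each plate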). Conditions: HUVEC proliferation, CellTiter-Glo luminescence, 72 h; at 10 µM; stronger effect = lower value. In outline:
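System: primary human umbilical vein endothelial cells; Quantity: 1250 endothelial cells in each well; Buffer or medium: supplemented EBM, 2% fetal bovine serum; Doses: one dose, 10 µM final, 0.1% DMSO; Incubation: 72 h compound incubation; Technique: ATP-based CellTiter-Glo luminescent read; Evaluation: percent of median DMSO-control luminescence; Controls: vehicle and MePR control wells.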

Test [5] is described as follows: growth inhibitors of H69AR lung tumor, primary screen, human, duplicate replicates (AID 580;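 active = viability at or under a set limit in both replicates, limit being median viability minus 3 SD, cut at about 48% in these data, passing the limit was not always enough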;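 note: 100% = mean luminescence of untreated wells and 0% = no signal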). Conditions: H69AR lung tumor cells viability, ATP luminescence, 72 h; at 10 µM; stronger effect = lower value.
A short description of test [6]: reversal of MRP1-mediated doxorubicin resistance, pilot screen, H69AR cells, doxorubicin co-treatment (AID 601;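 active = viability loss from added drug above about 55%, and viability with drug at most 40%, in both replicates, limit read from the data, passing the limit was not always enough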). Conditions: CellTiter-Glo, 72 h, at 10 µM; for differential viability (reversal): stronger effect = higher value.
Test [7] is described as follows: 384-well plate pilot, post-Golgi transport modulator project, inhibition of yeast transport mutant growth (AID 636; in the data active = inhibition above about 31%). Conditions: absorbance 615 nm, about 18 h, stronger effect = higher value.
Test [8] is described as follows: growth suppression of yeast trafficking mutant, preliminary HTS, modulators of trafficking downstream of Golgi apparatus project, 1536-format plate, OD 615 nm (AID 637; in the data active = inhibition above about 30%). Conditions: yeast transport mutant growth, absorbance 615 nm, 18 h; stronger effect = higher value.
Setting [9] is: H69AR cells + 2 uM doxorubicin, measured here: viability with 2 uM doxorubicin, stronger effect = lower value.
The mark [10] stands for this setting: H69AR cells, compound alone cytotoxicity.

Chain of Receptor tyrosine-protein kinase erbB-2 (Homo sapiens) (P04626 whole entry, looked up): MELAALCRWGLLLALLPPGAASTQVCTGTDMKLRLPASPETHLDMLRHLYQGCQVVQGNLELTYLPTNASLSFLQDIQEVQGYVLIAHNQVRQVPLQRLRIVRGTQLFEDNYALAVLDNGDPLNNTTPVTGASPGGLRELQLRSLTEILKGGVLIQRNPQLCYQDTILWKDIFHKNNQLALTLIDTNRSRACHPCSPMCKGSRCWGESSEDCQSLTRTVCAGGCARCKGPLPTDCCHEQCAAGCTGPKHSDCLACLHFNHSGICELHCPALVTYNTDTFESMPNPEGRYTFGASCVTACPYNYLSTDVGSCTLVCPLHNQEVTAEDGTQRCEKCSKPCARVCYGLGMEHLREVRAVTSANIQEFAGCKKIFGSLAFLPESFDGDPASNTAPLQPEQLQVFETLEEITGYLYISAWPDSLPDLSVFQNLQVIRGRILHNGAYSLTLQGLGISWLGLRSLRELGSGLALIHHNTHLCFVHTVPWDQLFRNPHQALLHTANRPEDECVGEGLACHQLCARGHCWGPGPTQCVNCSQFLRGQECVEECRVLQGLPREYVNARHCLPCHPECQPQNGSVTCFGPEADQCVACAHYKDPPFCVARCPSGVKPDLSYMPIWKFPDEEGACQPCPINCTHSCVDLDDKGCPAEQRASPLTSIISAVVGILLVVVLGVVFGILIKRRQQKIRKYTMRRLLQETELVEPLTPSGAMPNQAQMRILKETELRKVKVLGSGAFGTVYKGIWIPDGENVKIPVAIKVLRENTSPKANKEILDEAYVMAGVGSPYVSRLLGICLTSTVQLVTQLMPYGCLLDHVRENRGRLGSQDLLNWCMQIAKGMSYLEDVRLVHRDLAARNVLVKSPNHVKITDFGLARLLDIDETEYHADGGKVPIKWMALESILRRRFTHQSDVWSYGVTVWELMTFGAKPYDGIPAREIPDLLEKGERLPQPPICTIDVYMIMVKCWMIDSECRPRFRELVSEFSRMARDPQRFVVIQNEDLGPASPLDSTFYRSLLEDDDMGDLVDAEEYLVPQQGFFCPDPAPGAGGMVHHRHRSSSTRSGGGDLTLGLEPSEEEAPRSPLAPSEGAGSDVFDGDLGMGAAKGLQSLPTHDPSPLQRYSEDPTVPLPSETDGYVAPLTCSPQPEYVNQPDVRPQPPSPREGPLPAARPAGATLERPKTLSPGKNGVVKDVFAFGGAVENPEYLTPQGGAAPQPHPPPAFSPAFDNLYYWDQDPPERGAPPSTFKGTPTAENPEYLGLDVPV

As usually defined, the viability is a read-out of living cells in per cent, often relative to untreated cells. Usually inhibition stands for the relative decrease from the control value, in per cent. Turning to `Cc1cc(C(=O)NCc2ccc(S(N)(=O)=O)cc2)cs1`, the viability in test [1] is 84.5%; in test [3] it was 84.5% (inactive); in test [4], 105% (inactive); in test [5] it was 104% (inactive); in test [6] (setting [9]) it was 90.7%; in test [6] (setting [10]), 104%. In addition, in test [2], the Her2 level is 87.5% (inactive). Besides, the differential viability (reversal) in test [6] (H69AR cells + 2 uM doxorubicin) is 13% (inactive). In addition, the inhibition in test [7] is -5.73% (inactive); in test [8] it was 4.1% (inactive).
`O=C(Nc1cccc(F)c1)c1ccc2c(c1)OCO2`: the viability was 97.5% in test [1]; 97.5% (inactive) in test [3]; 103% (inactive) in test [4]; 97.1% (inactive) in test [5]; 83.7% in test [6] (setting [9]); 97.1% in test [6] (setting [10]). Moreover, in test [2], the Her2 level was 106% (inactive). Also, the differential viability (reversal) in test [6] (H69AR cells + 2 uM doxorubicin) is 13.4% (inactive). Besides, the results for the inhibition in test [7] and in test [8] were -2.63% (inactive) and -3.44% (inactive), respectively.
As for `O=C(CSc1ncnc2c1cnn2Cc1ccccc1)Nc1ccc2c(c1)OCCO2`, the viability in test [1] is 109%; in test [3], 109% (inactive); in test [4], 74.9% (inactive); in test [5], 56.1% (inactive); in test [6] (setting [9]), 61.3%; in test [6] (setting [10]) it was 56.1%. For the same compound, the Her2 level in test [2] is 98.5% (inactive). The differential viability (reversal) in test [6] (H69AR cells + 2 uM doxorubicin) is -5.15% (inactive). Also, the inhibition is -4.68% (inactive) in test [7] and -6.23% (inactive) in test [8].
Turning to `CCOC(=O)c1ccccc1NC(=O)c1cc2sccc2n1C`, the viability was 90% in test [1]; 90% (inactive) in test [3]; 70.5% (inactive) in test [4]; 81% (inactive) in test [5]; 77% in test [6] (setting [9]); 81% in test [6] (setting [10]). Further, the Her2 level in test [2] is 96% (inactive). Moreover, the differential viability (reversal) in test [6] (H69AR cells + 2 uM doxorubicin) is 3.9% (inactive). Further, the values for the inhibition in test [7] and in test [8] were 1.23% (inactive) and -2.38% (inactive), respectively.
Turning to `CCCCCn1c(CN2CCN(C)CC2)nc2c1c(=O)n(C)c(=O)n2C`, the viability in test [1] is 103%; in test [3], 103% (inactive); in test [4], 98.4% (inactive); in test [5], 85.9% (inactive); in test [6] (setting [9]), 92.5%; in test [6] (setting [10]), 85.9%. For the same compound, the Her2 level in test [2] was 103% (inactive). In test [6] (H69AR cells + 2 uM doxorubicin), the differential viability (reversal) is -6.67% (inactive). Besides, the inhibition is -3.87% (inactive) in test [7] and -2.67% (inactive) in test [8].
As for `Cc1ccccc1-c1nc(CN2CCC(C(=O)NCCCN3CCCC3)CC2)c(C)o1`, the viability was 81.5% in test [1]; 81.5% (inactive) in test [3]; 63% (inactive) in test [4]; 98.2% (inactive) in test [5]; 89.3% in test [6] (setting [9]); 98.2% in test [6] (setting [10]). In test [2], the Her2 level is 91.5% (inactive). For the same compound, the differential viability (reversal) in test [6] (H69AR cells + 2 uM doxorubicin) was 8.91% (inactive). Also, the inhibition in test [7] is 1.32% (inactive); in test [8], 0.55% (inactive).
Consider `COc1ccc(-c2nnc(SCC(=O)NC(=O)NCc3ccco3)o2)cc1`, for which the viability was 102% in test [1]; 102% (inactive) in test [3]; 85.9% (inactive) in test [4]; 86.8% (inactive) in test [5]; 88.1% in test [6] (setting [9]); 86.8% in test [6] (setting [10]). In addition, in test [2], the Her2 level is 85.5% (inactive). The differential viability (reversal) in test [6] (H69AR cells + 2 uM doxorubicin) was -1.33% (inactive). For the same compound, the inhibition in test [7] was -0.65% (inactive); in test [8], -2.46% (inactive).
Turning to `COc1ccc(-n2nc(C(=O)Nc3ccc4c(c3)OCO4)c3c4ccccc4n(C)c3c2=O)cc1`, the viability in test [1] is 99%; in test [3], 99% (inactive); in test [4] it was 98% (inactive); in test [5], 92.6% (inactive); in test [6] (setting [9]), 104%; in test [6] (setting [10]) it was 92.6%. In addition, the Her2 level in test [2] was 88.5% (inactive). In addition, the differential viability (reversal) in test [6] (H69AR cells + 2 uM doxorubicin) is -10.9% (inactive). Moreover, the values for the inhibition in test [7] and in test [8] were -3.03% (inactive) and -1.45% (inactive), respectively.
Take `CCCn1c(SCC(=O)NCCc2ccccc2)nnc1-c1ccccn1`: the viability is 97.5% in test [1]; 97.5% (inactive) in test [3]; 108% (inactive) in test [4]; 93.9% (inactive) in test [5]; 105% in test [6] (setting [9]); 93.9% in test [6] (setting [10]). Further, in test [2], the Her2 level was 100% (inactive). Moreover, in test [6] (H69AR cells + 2 uM doxorubicin), the differential viability (reversal) is -11.1% (inactive). The inhibition in test [7] was -2.8% (inactive); in test [8], -5.16% (inactive).
In the case of `CCSc1nncn1/N=C/c1ccc(OC)c(OC)c1`, the viability in test [1] is 84%; in test [3], 84% (inactive); in test [4], 91.8% (inactive); in test [5] it was 91.6% (inactive); in test [6] (setting [9]), 95%; in test [6] (setting [10]) it was 91.6%. Moreover, the Her2 level in test [2] is 124% (inactive). Besides, the differential viability (reversal) in test [6] (H69AR cells + 2 uM doxorubicin) is -3.4% (inactive). Further, the inhibition was -0.9% (inactive) in test [7] and -7.5% (inactive) in test [8].
In the case of `CCOC(=O)c1ccc2[nH]c(C)c(CN3CCN(C)CC3)c(=O)c2c1`, the viability in test [1] is 114%; in test [3], 114% (inactive); in test [4], 97.9% (inactive); in test [5] it was 91.4% (inactive); in test [6] (setting [9]), 91.8%; in test [6] (setting [10]), 91.4%. In test [2], the Her2 level is 81% (inactive). The differential viability (reversal) in test [6] (H69AR cells + 2 uM doxorubicin) was -0.335% (inactive). For the same compound, the inhibition in test [7] was -7.03% (inactive); in test [8], 2.79% (inactive).
On to `CCOC(=O)N1CCN(C(=O)c2cccn3c(=O)c4sccc4nc23)CC1`, for which the viability in test [1] is 89.5%; in test [3], 89.5% (inactive); in test [4], 106% (inactive); in test [5], 90.8% (inactive); in test [6] (setting [9]), 104%; in test [6] (setting [10]), 90.8%. Further, the Her2 level in test [2] was 93.5% (inactive). In test [6] (H69AR cells + 2 uM doxorubicin), the differential viability (reversal) is -12.8% (inactive). Moreover, the inhibition is 3.6% (inactive) in test [7] and -0.33% (inactive) in test [8].
Take `Cc1ccc(-c2[nH]nc3c2C(c2ccc(OC(=O)N4CCOCC4)cc2)C(C#N)=C(N)O3)cc1` (stereo not given): the viability in test [1] is 89%; in test [3], 89% (inactive); in test [4] it was 106% (inactive); in test [5], 85.5% (inactive); in test [6] (setting [9]), 96%; in test [6] (setting [10]), 85.5%. The Her2 level in test [2] is 93% (inactive). Also, in test [6] (H69AR cells + 2 uM doxorubicin), the differential viability (reversal) was -10.4% (inactive). In addition, the inhibition in test [7] was -5.26% (inactive); in test [8], -11.4% (inactive).
Consider `CCN(CC)C(=O)C1CCCN(Cc2ccc(N(C)C)cc2)C1` (stereo not given), for which the viability in test [1] was 90.5%; in test [3] it was 90.5% (inactive); in test [4] it was 100% (inactive); in test [5], 89.5% (inactive); in test [6] (setting [9]), 93%; in test [6] (setting [10]) it was 89.5%. For the same compound, the Her2 level in test [2] is 96.5% (inactive). In test [6] (H69AR cells + 2 uM doxorubicin), the differential viability (reversal) is -3.46% (inactive). Further, the inhibition in test [7] is -1.82% (inactive); in test [8], -4.75% (inactive).
For the compound `COc1cc(OC)c(C2N(C)c3ccccc3N2C)cc1OC`, the viability in test [1] was 91.5%; in test [3], 91.5% (inactive); in test [4], 86.7% (inactive); in test [5] it was 107% (inactive); in test [6] (setting [9]) it was 98.4%; in test [6] (setting [10]) it was 107%. In addition, the Her2 level in test [2] was 112% (inactive). In addition, the differential viability (reversal) in test [6] (H69AR cells + 2 uM doxorubicin) was 8.16% (inactive). Also, the inhibition was -5.68% (inactive) in test [7] and 4.26% (inactive) in test [8].
For `CCOC(=O)c1oc2cccc(OC(C)=O)c2c1C`, the viability in test [1] was 106%; in test [3], 106% (inactive); in test [4] it was 89.9% (inactive); in test [5] it was 85.6% (inactive); in test [6] (setting [9]) it was 86.5%; in test [6] (setting [10]), 85.6%. Also, the Her2 level in test [2] is 82% (inactive). In addition, the differential viability (reversal) in test [6] (H69AR cells + 2 uM doxorubicin) is -0.89% (inactive). The inhibition was -5.6% (inactive) in test [7] and 3.11% (inactive) in test [8].
